Type in all cases: functional
For experiment [1], the target named is Major prion protein (Mus musculus) (UniProt P04925). In words: Inhibition of PrP-res formation in SMB (Scrapie mouse brain) cells at 10 uM. An outline of the steps: (§1)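 Persistently scrapie-infected mouse SMB cells in 199 medium with 10% FCS, 5% newborn calf serum, 37 °C, 5% CO2; plated at 50% confluency, attached 24 h, then given fresh medium with compound diluted from 10 mM DMSO stock for 4 days. Lysates digested with proteinase K (80 μg/mL, 1 h, 37 °C); PrP-res detected by DR1 western blot, ECL, densitometry.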

The target is the same in experiment [2]. The experiment is described as follows: Inhibition of PrPC polymerization by PrP-res at 100 uM. Also noted: scale not given: the % may be the effect or the level left. In short, it runs like this:
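Substrate recombinant mouse PrP refolded without metal ions (50 μg), preincubated with compound (100 μM) in 500 μL H2O pH 6.5 for 30 min; seeded with aged Mn2+-refolded mouse PrP (10 μg). Turbidity read at 325 nm (5-mm cuvette) immediately and after 5 min; absorbance increase expressed as percentage of DMSO control.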

A short description of experiment [3]: Effective dose required for the inhibition of PrP-res formation in SMB cells. Conditions: Mus musculus, read-out: ED50 (the source's name). An outline of the steps:
as §1

Experiment [4] concerns SMB. The experiment is described as follows: Compound was tested for the inhibition of PrP-res formation in SMB cells at 50 uM. Conditions: Mus musculus. In short, it runs like this: as §1

The source of these data is ChEMBL document CHEMBL1137225, “Synthesis of analogues of Congo red and evaluation of their anti-prion activity” (2004).

Chain of Major prion protein (Mus musculus) (P04925 whole entry): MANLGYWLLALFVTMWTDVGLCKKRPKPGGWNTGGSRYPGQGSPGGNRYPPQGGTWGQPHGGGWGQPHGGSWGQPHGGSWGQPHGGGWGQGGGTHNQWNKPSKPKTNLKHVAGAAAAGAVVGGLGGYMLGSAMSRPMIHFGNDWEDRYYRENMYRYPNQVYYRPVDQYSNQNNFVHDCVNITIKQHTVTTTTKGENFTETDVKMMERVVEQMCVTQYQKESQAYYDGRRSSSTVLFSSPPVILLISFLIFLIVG

As for `Oc1ccccc1/N=C/c1ccc(/C=N/c2ccccc2O)cc1`, in experiment [1], the inhibition entry was “Negative”. The compound also gave a Control in experiment [2] of 85%.
`COC(=O)c1ccc(OC)c(NCc2ccc(CNc3cc(C(=O)OC)ccc3OC)cc2)c1`: in experiment [3], the EC50 was determined as 250 nM. In addition, the inhibition entry in experiment [1] is “Positive”. In experiment [2], this compound yielded a Control of 20%.
As for `CCOC(=O)c1ccc(/N=C/c2ccc(/C=N/c3ccc(C(=O)OCC)c(O)c3)cc2)cc1O`, in experiment [1], the inhibition result was “Negative”. In addition, the Control in experiment [2] stood at 92%.
For the compound `COC(=O)c1ccc(OC)c(NC(=O)c2ccc(C(=O)Nc3cc(C(=O)OC)ccc3OC)cc2)c1`, the inhibition result in experiment [1] is “Negative”. In experiment [2], the Control was 70%.
`COC(=O)c1ccc(NC(=O)c2ccc(C(=O)Nc3ccc(C(=O)OC)cc3)cc2)cc1`: the inhibition entry in experiment [1] is “Negative”. The Control in experiment [2] is 100%.
`O=[N+]([O-])c1ccc(/N=C/c2ccc(/C=N/c3ccc([N+](=O)[O-])cc3O)cc2)c(O)c1`: the inhibition entry in experiment [1] is “Negative”. This compound came in with a Control in experiment [2] of 109%.
As to `COC(=O)c1ccc(NCc2ccc(CNc3ccc(C(=O)OC)cc3O)cc2)c(O)c1`, the EC50 in experiment [3] was determined as 75 nM. Moreover, the inhibition entry in experiment [1] is “Positive”. For the same compound, the Control in experiment [2] was found to be 166%.
Consider `COC(=O)c1ccc(/N=C/c2ccc(/C=N/c3ccc(C(=O)OC)c(O)c3)cc2)cc1O`, for which the inhibition entry in experiment [1] is “Negative”. Further, the Control in experiment [2] was found to be 113%.
`COC(=O)c1ccc(OC)c(/N=C/c2ccc(/C=N/c3cc(C(=O)OC)ccc3OC)cc2)c1`: the inhibition result in experiment [4] and in experiment [1] was “Negative” each time. In experiment [2], the Control was found to be 47%.
Regarding `COC(=O)c1cc(NC(=O)c2ccc(C(=O)Nc3cc(C(=O)OC)cc(C(=O)OC)c3)cc2)cc(C(=O)OC)c1`, in experiment [3], the EC50 is 250 nM. In experiment [1], the inhibition entry was “Positive”. For the same compound, in experiment [2], the Control came out at 147%.
With `O=C(Nc1ccccc1)c1ccc(-c2ccc(C(=O)Nc3ccccc3)cc2)cc1`, in experiment [1], the inhibition entry was “Negative”. This compound showed a Control in experiment [2] of 171%.
The matching figures for `Oc1ccccc1/N=C/c1ccc(-c2ccc(/C=N/c3ccccc3O)cc2)cc1`: “Negative” and 281%.
As for `COC(=O)c1cc(/N=C/c2ccc(/C=N/c3ccc(O)c(C(=O)OC)c3)cc2)ccc1O`, the inhibition result in experiment [1] is “Negative”.
On to `COC(=O)c1ccc(NC(=O)c2ccc(-c3ccc(C(=O)Nc4ccc(C(=O)OC)c(OC)c4)cc3)cc2)cc1OC`, for which the EC50 in experiment [3] was determined as 250 nM. Besides, in experiment [1], the inhibition result is “Positive”. The Control in experiment [2] was determined as 70%.
The like results for `Oc1ccccc1NCc1ccc(CNc2ccccc2O)cc1` were, in that order, 2500 nM, “Positive” and 240%.
Take `CCOC(=O)c1cc(/N=C/c2ccc(/C=N/c3ccc(O)c(C(=O)OCC)c3)cc2)ccc1O`: the inhibition entry in experiment [1] was “Negative”. Besides, the Control in experiment [2] amounted to 60%.
On to `COC(=O)c1cc(NC(=O)c2ccc(-c3ccc(C(=O)Nc4ccc(O)c(C(=O)OC)c4)cc3)cc2)ccc1O`, for which the EC50 in experiment [3] worked out at 5000 nM. The inhibition result in experiment [1] is “Positive”. The Control in experiment [2] is 249%.
`COC(=O)c1ccc(OC)c(/N=C/c2ccc(-c3ccc(/C=N/c4cc(C(=O)OC)ccc4OC)cc3)cc2)c1`: the inhibition entry in experiment [1] is “Negative”.
Regarding `Oc1ccc(/N=C/c2ccc(-c3ccc(/C=N/c4ccc(O)cc4)cc3)cc2)cc1`, the EC50 in experiment [3] was 250 nM. Moreover, the inhibition entry in experiment [1] is “Positive”. Moreover, in experiment [2], the Control was determined as 104%.
Regarding `N#Cc1ccc(NC(=O)c2ccc(-c3ccc(C(=O)Nc4ccc(C#N)cc4)cc3)cc2)cc1`, the inhibition entry in experiment [1] was “Negative”. This compound also showed a Control in experiment [2] of 196%.
In the case of `C(=N\c1ccccc1)/c1ccc(-c2ccc(/C=N/c3ccccc3)cc2)cc1`, the inhibition result in experiment [1] is “Negative”. For the same compound, in experiment [2], the Control was found to be 315%.
For the compound `O=C(O)c1ccc(/N=C/c2ccc(-c3ccc(/C=N/c4ccc(C(=O)O)cc4O)cc3)cc2)c(O)c1`, the inhibition entry in experiment [1] was “Positive”. The compound also returned a Control in experiment [2] of 62%.
As for `COC(=O)c1ccc(NC(=O)c2ccc(-c3ccc(C(=O)Nc4ccc(C(=O)OC)c(O)c4)cc3)cc2)cc1O`, the inhibition result in experiment [1] was “Negative”. For the same compound, the Control entry in experiment [2] is recorded as “NR”.
Turning to `O=C(Nc1ccccc1)c1ccc(C(=O)Nc2ccccc2)cc1`, the inhibition result in experiment [1] was “Negative”. Also, in experiment [2], the Control came to 54%.
`COC(=O)c1ccc(NC(=O)c2ccc(C(=O)Nc3ccc(C(=O)OC)cc3O)cc2)c(O)c1`: the EC50 in experiment [3] was found to be 5000 nM. The inhibition result in experiment [1] was “Positive”. In experiment [2], this compound returned a Control of 62%.
Regarding `O=C(Nc1ccccc1O)c1ccc(-c2ccc(C(=O)Nc3ccccc3O)cc2)cc1`, the inhibition entry in experiment [1] is “Negative”. The Control in experiment [2] stood at 430%.
For the compound `O=C(O)c1cc(NC(=O)c2ccc(C(=O)Nc3cc(C(=O)O)cc(C(=O)O)c3)cc2)cc(C(=O)O)c1`, in experiment [1], the inhibition result was “Negative”. For the same compound, in experiment [2], the Control came out at 1%.
Turning to `O=C(O)c1cc(/N=C/c2ccc(/C=N/c3ccc(O)c(C(=O)O)c3)cc2)ccc1O`, in experiment [1], the inhibition result is “Negative”. In addition, the Control in experiment [2] was 53%.
In the case of `O=C(Nc1ccc([N+](=O)[O-])cc1O)c1ccc(C(=O)Nc2ccc([N+](=O)[O-])cc2O)cc1`, the inhibition entry in experiment [1] is “Negative”. The Control in experiment [2] was found to be 15%.
`Cc1ccc(/N=C/c2ccc(/C=N/c3ccc(C)cc3O)cc2)c(O)c1`: the inhibition entry in experiment [1] was “Negative”. Further, the Control in experiment [2] turned out to be 230%.
Take `C(=N\c1ccccc1)/c1ccc(/C=N/c2ccccc2)cc1`: in experiment [1], the inhibition entry is “Negative”.
Take `N#Cc1ccc(NC(=O)c2ccc(C(=O)Nc3ccc(C#N)cc3)cc2)cc1`: in experiment [1], the inhibition result is “Negative”. In experiment [2], the Control was found to be 68%.
Consider `O=C(O)c1ccc(/N=C/c2ccc(/C=N/c3ccc(C(=O)O)cc3)cc2)cc1`, for which, in experiment [1], the inhibition result is “Negative”. Moreover, the Control in experiment [2] was determined as 12%.
The matching figures for `O=C(Nc1ccc([N+](=O)[O-])cc1O)c1ccc(-c2ccc(C(=O)Nc3ccc([N+](=O)[O-])cc3O)cc2)cc1`: “Negative” and 160%.
Turning to `N#Cc1ccc(/N=C/c2ccc(/C=N/c3ccc(C#N)c4ccccc34)cc2)c2ccccc12`, in experiment [1], the inhibition entry was “Negative”. This compound also yielded a Control in experiment [2] of 148%.
As for `N#Cc1ccc(/N=C/c2ccc(/C=N/c3ccc(C#N)cc3)cc2)cc1`, the EC50 in experiment [3] came out at 500 nM. Also, the inhibition result in experiment [1] was “Positive”. The Control in experiment [2] amounted to 81%.
Turning to `O=C(O)c1ccc(C/N=C/c2ccc(/C=N/Cc3ccc(C(=O)O)cc3)cc2)cc1`, the inhibition entry in experiment [1] is “Negative”. Also, the Control in experiment [2] came to 117%.
The matching figures for `O=C(O)c1ccc(NCc2ccc(CNc3ccc(C(=O)O)cc3O)cc2)c(O)c1`: “Negative” and 79%.
Take `COc1cc(NC(=O)c2ccc(-c3ccc(C(=O)Nc4ccc(C(=O)O)c(OC)c4)cc3)cc2)ccc1C(=O)O`: the inhibition entry in experiment [1] was “Negative”. In addition, in experiment [2], the Control came to 472%.
The matching figures for `Oc1ccc(/N=C/c2ccc(/C=N/c3ccc(O)cc3)cc2)cc1`: “Negative” and 240%.
The matching figures for `COc1ccc(C(=O)O)cc1/N=C/c1ccc(/C=N/c2cc(C(=O)O)ccc2OC)cc1`: “Negative” and 11%.
